Published values pooled from the literature.
Each line is one published result; the experiments were not run side by side. ≈ marks a conversion by molar mass, not a printed value.

Compound | target or system | assay | system | setting | measurement | result
Cn1nccc1-c1nc(N2CCC(c3ccccn3)C2)c2ccccc2n1 (stereo not drawn) | Trypanosoma cruzi | parasite growth, imaging | U2OS | intracellular, amastigote | IC50 | 16.4 µM
CCOC(=O)c1ccc(-n2c(C)cc(C)c(C#N)c2=O)cc1 | HepG2 | cell growth or viability, MTT | – | 1.56 µM, 24 h | viability | 100%
CCOC(=O)c1c(NC(=O)c2c(F)c(F)c(F)c(F)c2F)sc2c1CCCC2 | Mycobacterium tuberculosis | microbial growth, resazurin | H37RV | – | MIC | < 50 µM
COc1ccc(NC(=O)c2c(Nc3ccccc3)sc(C#N)c2NC(=O)CNc2ccc(O)cc2)cc1 | HepG2 | cell growth or viability, SRB | – | 1 µM, 48 h | viability | 77.2%
Oc1ccc(-c2nc(N3CCC(c4ccccn4)C3)c3ccccc3n2)cc1 (stereo not drawn) | Trypanosoma cruzi | parasite growth, imaging | U2OS | intracellular, amastigote | IC50 | 1.13 µM
Nc1sc(-c2ccccc2)cc1C(=O)NCc1ccccc1 | Mycobacterium tuberculosis | microbial growth, resazurin | H37RV | – | MIC | 325 µM (≈ 100 µg/mL)
COc1ccc(NC(=O)c2c(Nc3ccccc3)sc(C(=O)NN=Cc3ccc(C)cc3)c2NC(C)=O)cc1 | HepG2 | cell growth or viability, SRB | – | 10 µM, 48 h | viability | 68.2%
N#Cc1ccccc1-c1nc(N2CCC(c3ccccn3)C2)c2ccccc2n1 (stereo not drawn) | Trypanosoma cruzi | parasite growth, imaging | U2OS | intracellular, amastigote | IC50 | 5.86 µM
CCN1CCc2c(sc(N)c2C(=O)NCc2ccccc2)C1 | Mycobacterium tuberculosis | microbial growth, resazurin | H37RV | – | MIC | > 300 µM
CCOC(=O)c1ccc(-n2c(C)cc(/C=C/c3ccc(OC)cc3)c(C#N)c2=O)cc1 | HepG2 | cell growth or viability, MTT | – | 6.25 µM, 24 h | viability | 96%
COc1ccc(NC(=O)c2c(Nc3ccccc3)sc(C#N)c2NC(=O)CNc2ccc(Cl)cc2)cc1 | HepG2 | cell growth or viability, SRB | – | 10 nM, 48 h | viability | 86.1%
CCN1CCc2c(sc(N)c2C(=O)NCc2ccc(C)cc2)C1 | Mycobacterium tuberculosis | microbial growth, resazurin | H37RV | – | MIC | > 300 µM
